Data reported in ChEMBL document CHEMBL1157626, “A concise synthesis of 1,4-dihydro-[1,4]diazepine-5,7-dione, a novel 7-TM receptor ligand core structure with melanocortin receptor agonist activity” (Bioorg Med Chem, 2010).
Active and inactive are the calls of the source. No cut-off for these calls is given here.

What was measured:
[1] = target: T1, Melanocortin receptor 4 (Homo sapiens, UniProt P32245); assay: Agonist activity at human MC4R expressed in CHO cells after 4 hrs by luciferase reporter gene assay; format: functional, cell-based
T1 sequence (P32245 whole entry): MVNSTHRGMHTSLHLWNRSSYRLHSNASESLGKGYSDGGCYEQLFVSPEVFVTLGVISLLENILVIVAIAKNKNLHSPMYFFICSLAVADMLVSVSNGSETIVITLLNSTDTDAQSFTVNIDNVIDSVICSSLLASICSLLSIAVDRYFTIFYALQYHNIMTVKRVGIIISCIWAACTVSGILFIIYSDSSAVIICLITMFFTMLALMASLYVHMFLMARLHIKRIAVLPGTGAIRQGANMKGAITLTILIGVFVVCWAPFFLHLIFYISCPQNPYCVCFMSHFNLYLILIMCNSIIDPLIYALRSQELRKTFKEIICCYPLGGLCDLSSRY
Summary of the method: (§1)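 CHO-6xCRE-luc+ cells expressing the human receptor, plated at 4000 cells/well in DMEM/F12 with 10% FBS 48 h before assay. Switched to serum-free medium 16 h before compound addition, then incubated 4 h at 37 °C. Luciferase read after 10 min dark adaptation. Activity expressed as % of fold stimulation by 1 × 10^-7 M NDP-aMSH (duplicate control wells).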

[2] = target: T2, Melanocyte-stimulating hormone receptor (Homo sapiens, UniProt Q01726); assay: Agonist activity at human MC1R expressed in CHO cells after 4 hrs by luciferase reporter gene assay; format: functional, cell-based; summary of the method: as §1
Target sequence in this assay (Q01726 whole entry): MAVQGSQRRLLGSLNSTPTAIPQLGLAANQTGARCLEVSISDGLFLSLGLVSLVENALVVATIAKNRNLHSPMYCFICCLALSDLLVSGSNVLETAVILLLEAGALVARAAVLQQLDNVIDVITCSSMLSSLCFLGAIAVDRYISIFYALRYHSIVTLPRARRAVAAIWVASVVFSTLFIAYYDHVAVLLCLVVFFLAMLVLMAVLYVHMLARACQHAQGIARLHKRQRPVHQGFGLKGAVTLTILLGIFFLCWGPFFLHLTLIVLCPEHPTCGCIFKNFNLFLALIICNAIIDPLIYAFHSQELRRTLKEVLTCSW

[3] = target: T1, Melanocortin receptor 4; assay: Agonist activity at human MC4R expressed in CHO cells at 10 uM after 4 hrs by luciferase reporter gene assay relative to alpha-melanocyte stimulating hormone; format: functional, cell-based; summary of the method: as §1
[4] = target: T2, Melanocyte-stimulating hormone receptor; assay: Agonist activity at human MC1R expressed in CHO cells at 10 uM after 4 hrs by luciferase reporter gene assay relative to alpha-melanocyte stimulating hormone; format: functional, cell-based; summary of the method: as §1
Target sequence in this assay (Q01726 whole entry, looked up): as the sequence (Q01726 whole entry) above

[5] = target: T1, Melanocortin receptor 4; assay: Agonist activity at human MC4R expressed in CHO cells after 4 hrs by luciferase reporter gene assay relative to alpha-melanocyte stimulating hormone; format: functional, cell-based; summary of the method: as §1
[6] = target: T2, Melanocyte-stimulating hormone receptor; assay: Agonist activity at human MC1R expressed in CHO cells after 4 hrs by luciferase reporter gene assay relative to alpha-melanocyte stimulating hormone; format: functional, cell-based; set-up: concentration or dose not given beside the values; summary of the method: as §1
Target sequence in this assay (Q01726 whole entry, looked up): as the sequence (Q01726 whole entry) above

[7] = organism: Homo sapiens; assay: Selectivity for human MC1R over human MC4R
[8] = tested on: Rattus norvegicus; assay: Anorexigenic activity in lean Sprague-Dawley rat assessed as suppression of peptide YY-induced food intake at 100 pmol, icv administered 15 mins before peptide YY challenge measured for 3 hrs; format: functional, organism-based
Summary of the method: (§2)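 Lean Sprague-Dawley rats (~400 g) with third-ventricle cannulae. Saline or 1 nmol SHU9119 given ICV 30 min before vehicle (2% DMSO/saline) or test compound ICV. 0.23 nmol PYY given ICV 15 min later. Powdered chow intake logged every half hour for 3 h. N = 7–8 per group.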

[9] = tested on: Rattus norvegicus; assay: Anorexigenic activity in lean Sprague-Dawley rat assessed as suppression of peptide YY-induced food intake at 100 pmol, icv administered 15 mins before peptide YY challenge measured for 3 hrs in presence of MC4R antagonist SHU9119; format: functional, organism-based; summary of the method: as §2

EC50 ([1]; read-out: EC50) [nM]	Efficacy [3] [%]	EC50 ([1]; read-out: pEC50 (converted)) [nM]	Activity [5]	EC50 ([2]; read-out: pEC50 (converted)) [nM]	Activity [6] [%]	SMILES	also measured
> 30000	0	–	–	–	–	CC(C)N(C(=O)CN1C=CN(c2ccccc2)C(=O)[C@@H](Cc2n[nH]c3cc(F)ccc23)C1=O)c1ccccc1	EC50 ([2]; read-out: EC50): > 30000 nM; Efficacy [4]: 2%
–	–	1260	23	35.5	79	CC(C)N(C(=O)CN1C=CN(c2ccccc2)C(=O)[C@H](Cc2n[nH]c3cc(F)ccc23)C1=O)c1ccccc1	–
> 30000	14	–	–	1550	–	COc1ccc(N(C(=O)CN2C=CN(c3ccccc3)C(=O)[C@@H](Cc3n[nH]c4ccccc34)C2=O)C(C)C)cc1	–
–	–	355	39	–	83	COc1ccc(N(C(=O)CN2C=CN(c3ccccc3)C(=O)C(Cc3n[nH]c4cc(F)ccc34)C2=O)C(C)C)cc1 (racemic)	–
–	–	661	31	12.6	65	COc1ccc(N(C(=O)CN2C=CN(c3cccnc3)C(=O)C(Cc3n[nH]c4cc(F)ccc34)C2=O)C(C)C)cc1 (racemic)	–
> 30000	6	–	–	794	59	COc1ccc(N(C(=O)CN2C=CN(Cc3ccccc3)C(=O)C(Cc3n[nH]c4ccccc34)C2=O)C(C)C)cc1 (racemic)	–
–	–	151	78	–	91	CC(C)N(C(=O)CN1C=CN(c2ccccc2)C(=O)C(Cc2n[nH]c3ccccc23)C1=O)c1ccc(OC(F)(F)F)cc1 (racemic)	–
> 30000	5	–	–	3720	62	CC(C)N(C(=O)CN1C=CN(C)C(=O)C(Cc2n[nH]c3cc(F)ccc23)C1=O)c1ccc(F)cc1 (racemic)	–
–	–	537	19	186	51	CC(C)N(C(=O)CN1C=CN(c2ccccc2)C(=O)C(Cc2n[nH]c3cc(F)ccc23)C1=O)c1ccccc1 (racemic)	–
–	–	282	22	–	54	CC(C)N(C(=O)CN1C=CN(c2ccccc2)C(=O)C(Cc2n[nH]c3ccccc23)C1=O)c1ccc(F)cc1 (racemic)	–
–	–	178	19	–	53	CC(C)N(C(=O)CN1C=CN(c2ccccc2)C(=O)C(Cc2n[nH]c3cc(F)ccc23)C1=O)c1ccc(F)cc1 (racemic)	–
–	–	708	45	–	68	COc1ccc(N(C(=O)CN2C=CN(c3ccccc3)C(=O)C(Cc3n[nH]c4ccccc34)C2=O)C(C)C)cc1 (racemic)	inhibition [8]: Active; inhibition [9]: inactive
–	–	2880	31	178	60	COc1ccc(N(C(=O)CN2C=CN(c3cccnc3)C(=O)C(Cc3n[nH]c4ccccc34)C2=O)C(C)C)cc1 (racemic)	–
–	–	1000	–	550	–	CC(C)N(C(=O)CN1C=CN(c2ccccc2)C(=O)C(Cc2n[nH]c3ccccc23)C1=O)c1ccc(O)cc1 (racemic) [listing 1 of 2 here]	–
–	–	–	30	–	54	CC(C)N(C(=O)CN1C=CN(c2ccccc2)C(=O)C(Cc2n[nH]c3ccccc23)C1=O)c1ccc(O)cc1 (racemic) [listing 2 of 2 here]	–
–	–	1000	–	–	–	CC(C)N(C(=O)CN1C=CN(c2ccccc2)C(=O)C(Cc2n[nH]c3ccccc23)C1=O)c1ccc(O)cc1 (single isomer, unassigned; form 1) [listing 1 of 2 here]	–
–	–	–	44	–	79	CC(C)N(C(=O)CN1C=CN(c2ccccc2)C(=O)C(Cc2n[nH]c3ccccc23)C1=O)c1ccc(O)cc1 (single isomer, unassigned; form 1) [listing 2 of 2 here]	–
> 30000	–	–	–	52.5	–	CC(C)N(C(=O)CN1C=CN(c2ccccc2)C(=O)C(Cc2n[nH]c3ccccc23)C1=O)c1ccc(O)cc1 (single isomer, unassigned; form 2) [listing 1 of 2 here]	–
–	5	–	–	–	16	CC(C)N(C(=O)CN1C=CN(c2ccccc2)C(=O)C(Cc2n[nH]c3ccccc23)C1=O)c1ccc(O)cc1 (single isomer, unassigned; form 2) [listing 2 of 2 here]	–

Further lines, the compound ahead of its results:

SMILES	EC50 ([1]; read-out: EC50) [nM]	Efficacy [3] [%]	EC50 ([1]; read-out: pEC50 (converted)) [nM]	Activity [5]	EC50 ([2]; read-out: pEC50 (converted)) [nM]	Activity [6] [%]	also measured
O=C1[C@H](Cc2n[nH]c3ccccc23)C(=O)N(c2ccccc2)C=CN1CC(=O)N1CCCCc2ccccc21	–	–	794	20	61.7	76	–
CC(C)N(C(=O)CN1C=CN(c2ccccc2)C(=O)[C@@H](Cc2n[nH]c3ccccc23)C1=O)c1ccccc1	> 30000	3	–	–	–	–	EC50 ([2]; read-out: EC50): > 30000 nM; Efficacy [4]: 9%
CC(C)N(C(=O)CN1C=CN(c2ccccc2)C(=O)[C@H](Cc2n[nH]c3ccccc23)C1=O)c1ccccc1	–	–	1070	26	295	54	–
O=C1[C@@H](Cc2n[nH]c3ccccc23)C(=O)N(c2ccccc2)C=CN1CC(=O)N1CCCCc2ccccc21	–	–	100	27	1.58	86	–
COC1(Cc2n[nH]c3ccccc23)C(=O)N(CC(=O)N(c2ccc(F)cc2)C(C)C)C=CN(c2ccccc2)C1=O (racemic)	–	–	44.7	52	2950	33	–
COc1ccc(N(C(=O)CN2C=CN(c3ccccc3)C(=O)C(Cc3cc[nH]n3)(Cc3n[nH]c4ccccc34)C2=O)C(C)C)cc1 (racemic)	–	–	1050	16	398	30	–
COc1ccc(N(C(=O)CN2C=CN(c3ccccc3)C(=O)C(Cc3n[nH]c4ccccc34)(OC)C2=O)C(C)C)cc1 (racemic)	–	–	166	74	1380	58	–
COc1ccc(N(C(=O)CN2C=CN(c3ccccc3)C(=O)C(Cc3nn(C)c4ccccc34)C2=O)C(C)C)cc1 (racemic)	> 30000	5	–	–	–	–	EC50 ([2]; read-out: EC50): > 30000 nM; Efficacy [4]: 6%
CCn1nc(CC2C(=O)N(CC(=O)N(c3ccc(OC)cc3)C(C)C)C=CN(c3ccccc3)C2=O)c2ccccc21 (racemic)	> 30000	5	–	–	–	–	EC50 ([2]; read-out: EC50): > 30000 nM; Efficacy [4]: 2%
O=C(CN1C=CN(c2ccccc2)C(=O)C(Cc2n[nH]c3ccccc23)C1=O)CP(=O)(Oc1ccccc1)Oc1ccccc1 (racemic)	> 30000	5	–	–	–	–	EC50 ([2]; read-out: EC50): > 30000 nM; Efficacy [4]: 1%
CC(C)N(C(=O)CN1C=CN(c2ccccc2)C(=O)C(Cc2n[nH]c3ccccc23)C1=O)c1ccc(N2CCOCC2)cc1 (racemic)	> 30000	3	–	–	832	22	–
O=C(CN1C=CN(c2ccccc2)C(=O)C(Cc2n[nH]c3ccccc23)C1=O)CP(=O)(O)Oc1ccccc1 (racemic)	> 30000	4	–	–	–	–	EC50 ([2]; read-out: EC50): > 30000 nM; Efficacy [4]: 3%
O=C1C(Cc2n[nH]c3cc(F)ccc23)C(=O)N(c2ccccc2)C=CN1CC(=O)N1CCCCc2ccccc21 (racemic)	–	–	437	16	–	61	Selectivity ratio [7]: > 100
COc1ccc(N(C(=O)CN2C=CN(C3CCCCC3)C(=O)C(Cc3ccccc3)C2=O)C(C)C)cc1 (racemic)	> 30000	0	–	–	–	–	EC50 ([2]; read-out: EC50): > 30000 nM; Efficacy [4]: 0%
O=C1C(Cc2n[nH]c3ccccc23)C(=O)N(c2ccccc2)C=CN1CC(=O)N1CCCCc2ccccc21 (racemic)	–	–	324	17	–	61	–
CC(C)N(C(=O)CN1C=CN(c2ccccc2)C(=O)C(Cc2n[nH]c3ccccc23)C1=O)c1ccccc1 (racemic)	–	–	3240	22	708	42	–
COc1ccc(N(C(=O)CN2C=CN(C3CCCCC3)C(=O)C(Cc3n[nH]c4ccccc34)C2=O)C(C)C)cc1 (racemic)	> 30000	19	–	–	–	–	EC50 ([2]; read-out: EC50): > 30000 nM; Efficacy [4]: 25%
